# Test results published in ChEMBL document CHEMBL4350999, “Enhanced tumor retention of NTSR1-targeted agents by employing a hydrophilic cysteine cathepsin inhibitor” (Eur J Med Chem, 2019).
# How the values were obtained:
# [1] = Drug uptake in heart of SCID mouse xenografted with human HT-29 cells at 0.37 MBq/mouse, iv measured at 4 hrs using 177Lu labelled compound by gamma counter analysis; type: ADME, organism-based; conditions: in vivo
# Method in brief: (§1)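 Female SCID mice (5 weeks) bore s.c. flank xenografts of HT-29 cells (5 × 10^6 in Matrigel), used at about 80 mm3 (two weeks) and randomized. Each mouse received 10 μCi (0.37 MBq) of HPLC-purified 177Lu-conjugate via tail vein. Tissues were excised, weighed and gamma-counted, expressed as %ID/g; mean ± SD, n = 5.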
# [2] = Drug uptake in lung of SCID mouse xenografted with human HT-29 cells at 0.37 MBq/mouse, iv measured at 4 hrs using 177Lu labelled compound by gamma counter analysis; type: ADME, organism-based; conditions: in vivo; method in brief: as §1
# [3] = Drug uptake in liver of SCID mouse xenografted with human HT-29 cells at 0.37 MBq/mouse, iv measured at 4 hrs using 177Lu labelled compound by gamma counter analysis; type: ADME, organism-based; conditions: in vivo; method in brief: as §1
# [4] = Drug uptake in pancreas of SCID mouse xenografted with human HT-29 cells at 0.37 MBq/mouse, iv measured at 4 hrs using 177Lu labelled compound by gamma counter analysis; type: ADME, organism-based; conditions: in vivo; method in brief: as §1
# [5] = Drug uptake in small intestine of SCID mouse xenografted with human HT-29 cells at 0.37 MBq/mouse, iv measured at 4 hrs using 177Lu labelled compound by gamma counter analysis; type: ADME, organism-based; conditions: in vivo; method in brief: as §1
# [6] = Drug uptake in large intestine of SCID mouse xenografted with human HT-29 cells at 0.37 MBq/mouse, iv measured at 4 hrs using 177Lu labelled compound by gamma counter analysis; type: ADME, organism-based; conditions: in vivo; method in brief: as §1
# [7] = Drug uptake in muscle of SCID mouse xenografted with human HT-29 cells at 0.37 MBq/mouse, iv measured at 4 hrs using 177Lu labelled compound by gamma counter analysis; type: ADME, organism-based, Muscle tissue; conditions: in vivo; method in brief: as §1
# [8] = Drug uptake in heart of SCID mouse xenografted with human HT-29 cells at 0.37 MBq/mouse, iv measured at 24 hrs using 177Lu labelled compound by gamma counter analysis; type: ADME, organism-based; conditions: in vivo; method in brief: as §1
# [9] = Drug uptake in brain of SCID mouse xenografted with human HT-29 cells at 0.37 MBq/mouse, iv measured at 4 hrs using 177Lu labelled compound by gamma counter analysis; type: ADME, organism-based; conditions: in vivo; method in brief: as §1
# [10] = Drug uptake in pancreas of SCID mouse xenografted with human HT-29 cells at 0.37 MBq/mouse, iv measured at 24 hrs using 177Lu labelled compound by gamma counter analysis; type: ADME, organism-based; conditions: in vivo; method in brief: as §1
# [11] = Drug uptake in liver of SCID mouse xenografted with human HT-29 cells at 0.37 MBq/mouse, iv measured at 24 hrs using 177Lu labelled compound by gamma counter analysis; type: ADME, organism-based; conditions: in vivo; method in brief: as §1
# [12] = Drug uptake in SCID mouse xenografted with human HT-29 cells assessed as tumour retention at 0.37 MBq/mouse, iv measured at 24 hrs using 177Lu labelled compound by gamma counter analysis; type: ADME, organism-based; conditions: in vivo
# Method in brief: (§2)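 Female SCID mice bearing s.c. flank HT-29 xenografts (5 × 10^6 cells in Matrigel, ~80 mm3). Given 10 μCi (0.37 MBq) 177Lu conjugate i.v. by tail vein; groups sacrificed at 4, 24, 72 h. Tissues weighed and gamma-counted as %ID/g, excretion as %ID; n = 5, mean ± SD. Blocking arms: colchicine 1 mg/kg i.p. beforehand, or D-lysine 40 mg/kg co-injected.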
# [13] = Drug uptake in stomach of SCID mouse xenografted with human HT-29 cells at 0.37 MBq/mouse, iv measured at 24 hrs using 177Lu labelled compound by gamma counter analysis; type: ADME, organism-based; conditions: in vivo
# Method in brief: (§3)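 Female SCID mice (5 weeks old) received s.c. flank HT-29 cells (5 × 10^6 in Matrigel). At ~80 mm3, two weeks later, mice were randomized and given 10 μCi (0.37 MBq) of purified 177Lu conjugate i.v. by tail vein. Mice were killed at 4, 24 or 72 h. Tissues were weighed and gamma counted as %ID/g, mean ± SD, n = 5. Tumor-to-tissue ratios were calculated.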
# [14] = Drug uptake in spleen of SCID mouse xenografted with human HT-29 cells at 0.37 MBq/mouse, iv measured at 24 hrs using 177Lu labelled compound by gamma counter analysis; type: ADME, organism-based; conditions: in vivo; method in brief: as §3
# [15] = Drug uptake in small intestine of SCID mouse xenografted with human HT-29 cells at 0.37 MBq/mouse, iv measured at 24 hrs using 177Lu labelled compound by gamma counter analysis; type: ADME, organism-based; conditions: in vivo; method in brief: as §1
# [16] = Drug uptake in large intestine of SCID mouse xenografted with human HT-29 cells at 0.37 MBq/mouse, iv measured at 24 hrs using 177Lu labelled compound by gamma counter analysis; type: ADME, organism-based; conditions: in vivo; method in brief: as §1
# [17] = Drug uptake in brain of SCID mouse xenografted with human HT-29 cells at 0.37 MBq/mouse, iv measured at 24 hrs using 177Lu labelled compound by gamma counter analysis; type: ADME, organism-based; conditions: in vivo; method in brief: as §1
# [18] = Drug uptake in lung of SCID mouse xenografted with human HT-29 cells at 0.37 MBq/mouse, iv measured at 72 hrs using 177Lu labelled compound by gamma counter analysis; type: ADME, organism-based; conditions: in vivo; method in brief: as §1
# [19] = Drug uptake in liver of SCID mouse xenografted with human HT-29 cells at 0.37 MBq/mouse, iv measured at 72 hrs using 177Lu labelled compound by gamma counter analysis; type: ADME, organism-based; conditions: in vivo; method in brief: as §1
# [20] = Drug uptake in stomach of SCID mouse xenografted with human HT-29 cells at 0.37 MBq/mouse, iv measured at 72 hrs using 177Lu labelled compound by gamma counter analysis; type: ADME, organism-based; conditions: in vivo; method in brief: as §3
# [21] = Drug uptake in small intestine of SCID mouse xenografted with human HT-29 cells at 0.37 MBq/mouse, iv measured at 72 hrs using 177Lu labelled compound by gamma counter analysis; type: ADME, organism-based; conditions: in vivo; method in brief: as §1
# [22] = Drug uptake in large intestine of SCID mouse xenografted with human HT-29 cells at 0.37 MBq/mouse, iv measured at 72 hrs using 177Lu labelled compound by gamma counter analysis; type: ADME, organism-based; conditions: in vivo; method in brief: as §1
# [23] = Drug uptake in kidney of SCID mouse xenografted with human HT-29 cells at 0.37 MBq/mouse, iv measured at 72 hrs using 177Lu labelled compound by gamma counter analysis; type: ADME, organism-based; conditions: in vivo; method in brief: as §1
# [24] = Drug uptake in bone of SCID mouse xenografted with human HT-29 cells at 0.37 MBq/mouse, iv measured at 72 hrs using 177Lu labelled compound by gamma counter analysis; type: ADME, organism-based, Bone element; conditions: in vivo; method in brief: as §1
# [25] = Drug uptake in SCID mouse xenografted with human HT-29 cells assessed as tumour retention level at 0.37 MBq/mouse, iv measured at 72 hrs using 177Lu labelled compound by gamma counter analysis; type: ADME, organism-based; conditions: in vivo; method in brief: as §2
# [26] = Drug excretion in SCID mouse xenografted with human HT-29 cells at 0.37 MBq/mouse, iv measured after 72 hrs using 177Lu labelled compound; type: ADME, organism-based; conditions: in vivo; method in brief: as §2
# [27] = Octanol-PBS buffer distribution coefficient, log D of 177Lu labelled compound at pH 7.4 by radiometric analysis; type: physicochemical
# Method in brief: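 177Lu conjugate partitioned between 1-octanol and PBS pH 7.4. 100 μL aliquots from each layer were gamma counted, and LogD7.4 was calculated from the counts.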
# [28] = Drug uptake in blood of SCID mouse xenografted with human HT-29 cells at 0.37 MBq/mouse, iv measured at 24 hrs using 177Lu labelled compound by gamma counter analysis; type: ADME, organism-based; conditions: in vivo; method in brief: as §2
# [29] = Drug uptake in heart of SCID mouse xenografted with human HT-29 cells at 0.37 MBq/mouse, iv measured at 72 hrs using 177Lu labelled compound by gamma counter analysis; type: ADME, organism-based; conditions: in vivo; method in brief: as §1
Drug uptake [1] [% ID/g],Drug uptake [2] [% ID/g],Drug uptake [3] [% ID/g],Drug uptake [4] [% ID/g],Drug uptake [5] [% ID/g],Drug uptake [6] [% ID/g],Drug uptake [7] [% ID/g],Drug uptake [8] [% ID/g],Drug uptake [9] [% ID/g],Drug uptake [10] [% ID/g],Drug uptake [11] [% ID/g],Drug uptake [12] [% ID/g],Drug uptake [13] [% ID/g],Drug uptake [14] [% ID/g],Drug uptake [15] [% ID/g],Drug uptake [16] [% ID/g],Drug uptake [17] [% ID/g],Drug uptake [18] [% ID/g],Drug uptake [19] [% ID/g],Drug uptake [20] [% ID/g],Compound,other results
0.13,0.37,0.42,0.12,2.9,1,0.04,0.01,0.02,0.11,0.4,4.4,0.15,1.6,1.9,0.73,0.01,0.24,0.26,0.08,Cc1cc(O)cc(C)c1C[C@H](NC(=O)[C@@H]1CCCN1C(=O)[C@H](CCCNC(=N)N)NC(=O)[C@H](CCCNC(=N)N)N(C)C(=O)[C@@H]1CCCN1C(=O)[C@H](CCCCN)NC(=O)[C@@H](CO)NC(=O)[C@@H](CO)NC(=O)[C@@H](CO)NC(=O)[C@H](Cc1cn(CCNC(=O)[C@H](CCCNC(=N)N)NC(=O)[C@H](CC(C)C)NC(=O)CCC(=O)O)nn1)NC(=O)CN1CCN(CC(=O)O)CCN(CC(=O)O)CCN(CC(=O)O)CC1)C(=O)N[C@H](C(=O)N[C@@H](CC(C)C)C(=O)O)C(C)(C)C,Drug uptake [21]: 1.07 % ID/g; Drug uptake [22]: 0.36 % ID/g; Drug uptake [23]: 15 % ID/g; Drug uptake [24]: 0.12 % ID/g; Drug uptake [25]: 2.6 % ID/g; Drug excretion [26]: 91.6 %ID; logD [27]: -3.51
0.14,0.53,0.78,0.19,3.5,1.2,0.09,0.08,0.01,0.18,0.73,6.2,0.33,1.7,3.2,1.1,0.02,0.3,0.67,0.21,Cc1cc(O)cc(C)c1C[C@H](NC(=O)[C@@H]1CCCN1C(=O)[C@H](CCCNC(=N)N)NC(=O)[C@H](CCCNC(=N)N)N(C)C(=O)[C@@H]1CCCN1C(=O)[C@H](CCCCN)NC(=O)[C@@H](CO)NC(=O)[C@@H](CO)NC(=O)[C@@H](CO)NC(=O)[C@H](Cc1cn(CCNC(=O)[C@H](CCCNC(=N)N)NC(=O)[C@H](CC(C)C)NC(=O)C2OC2C(=O)O)nn1)NC(=O)CN1CCN(CC(=O)O)CCN(CC(=O)O)CCN(CC(=O)O)CC1)C(=O)N[C@H](C(=O)N[C@@H](CC(C)C)C(=O)O)C(C)(C)C (some centres undefined),Drug uptake [28]: 0.01 % ID/g; Drug uptake [29]: 0.04 % ID/g; Drug uptake [21]: 2.3 % ID/g; Drug uptake [22]: 0.73 % ID/g; Drug uptake [23]: 46 % ID/g; Drug uptake [24]: 0.6 % ID/g; Drug uptake [25]: 3.9 % ID/g; Drug excretion [26]: 80.8 %ID; logD [27]: -3.78
1.1,4.3,9.2,0.84,7.6,4,0.44,0.6,0.11,0.77,8.3,5.1,0.9,18,5.6,2.6,0.04,1.2,5.3,0.51,Cc1cc(O)cc(C)c1C[C@H](NC(=O)[C@@H]1CCCN1C(=O)[C@H](CCCNC(=N)N)NC(=O)[C@H](CCCNC(=N)N)N(C)C(=O)[C@@H]1CCCN1C(=O)[C@H](CCCCN)NC(=O)[C@@H](CO)NC(=O)[C@@H](CO)NC(=O)[C@@H](CO)NC(=O)[C@H](Cc1cn(CC(=O)N[C@H](CO)C(=O)N[C@H](CO)C(=O)N[C@H](CO)C(=O)NCC(=O)NCCCC[C@H](NC(=O)[C@H](Cc2ccccc2)NC(=O)OCc2ccccc2)C(=O)NCCc2ccccc2)nn1)NC(=O)CN1CCN(CC(=O)O)CCN(CC(=O)O)CCN(CC(=O)O)CC1)C(=O)N[C@H](C(=O)N[C@@H](CC(C)C)C(=O)O)C(C)(C)C,Drug uptake [28]: 0.14 % ID/g; Drug uptake [29]: 0.27 % ID/g; Drug uptake [21]: 3.2 % ID/g; Drug uptake [22]: 1.62 % ID/g; Drug uptake [23]: 28 % ID/g; Drug uptake [24]: 1 % ID/g; Drug uptake [25]: 3.4 % ID/g; Drug excretion [26]: 73 %ID
